Measurements of several laboratories.
Compare with care: the assays were run in different laboratories.
Target: Serine/threonine-protein kinase PLK4 (PLK4, Homo sapiens, UniProt O00444)
Sequence (O00444 1-970, as in one of the studies): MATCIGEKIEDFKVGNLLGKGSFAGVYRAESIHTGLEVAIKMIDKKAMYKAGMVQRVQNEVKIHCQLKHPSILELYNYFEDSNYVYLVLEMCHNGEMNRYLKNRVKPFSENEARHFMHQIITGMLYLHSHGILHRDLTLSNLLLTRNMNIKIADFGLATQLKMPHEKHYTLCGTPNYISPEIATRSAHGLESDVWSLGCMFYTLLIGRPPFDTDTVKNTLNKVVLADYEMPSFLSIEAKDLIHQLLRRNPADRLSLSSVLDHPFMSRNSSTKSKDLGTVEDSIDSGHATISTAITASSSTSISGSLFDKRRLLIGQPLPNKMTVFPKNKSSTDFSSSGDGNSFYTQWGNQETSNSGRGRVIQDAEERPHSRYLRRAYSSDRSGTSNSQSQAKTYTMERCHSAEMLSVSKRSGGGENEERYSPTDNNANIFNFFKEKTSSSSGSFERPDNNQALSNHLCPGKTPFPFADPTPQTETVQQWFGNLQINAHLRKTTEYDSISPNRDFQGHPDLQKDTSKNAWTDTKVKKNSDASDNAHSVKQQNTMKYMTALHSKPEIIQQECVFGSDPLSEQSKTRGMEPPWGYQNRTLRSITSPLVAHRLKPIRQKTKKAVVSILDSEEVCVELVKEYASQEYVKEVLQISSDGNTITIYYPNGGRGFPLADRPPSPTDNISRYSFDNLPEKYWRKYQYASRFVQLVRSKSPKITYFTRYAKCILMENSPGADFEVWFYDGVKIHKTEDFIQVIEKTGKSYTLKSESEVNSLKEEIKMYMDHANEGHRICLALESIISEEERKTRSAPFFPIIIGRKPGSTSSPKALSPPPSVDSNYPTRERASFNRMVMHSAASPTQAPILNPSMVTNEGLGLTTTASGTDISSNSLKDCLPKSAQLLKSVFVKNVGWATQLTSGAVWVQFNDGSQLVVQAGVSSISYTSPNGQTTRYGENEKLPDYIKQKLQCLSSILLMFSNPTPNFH

CCCCC(=O)Nc1ccc(-c2ccc3ncn(CCC)c(=O)c3c2)cn1 — remaining binding (binding; competition with immobilised ligand; 0.5 µM): 100%
C1=C/COCc2cc(ccc2OCCN2CCCC2)Nc2nccc(n2)-c2cccc(c2)COC/1 — remaining binding (binding; 0.1 µM): 42%
C=CC(=O)N1CCC([C@@H]2CCNc3c(C(N)=O)c(-c4ccc(Oc5ccccc5)cc4)nn32)CC1 — inhibition (enzyme activity; inhibitor; 1 µM): 1%
Cc1ccc(NC(=O)c2ccnc(C(F)(F)F)c2)cc1-c1cc(OCCO)nc(N2CCOCC2)c1 — remaining binding (binding; competition with immobilised ligand; 1 µM): 75%
C#Cc1cc(-c2cc(Nc3nc(N[C@@H](C)c4ccc(F)cn4)ncc3Cl)n[nH]2)ccc1C=O — inhibition (enzyme activity; inhibitor; 0.2 µM): 80.7%
C=CC(=O)N1CCC[C@@H](n2nc(-c3ccc(Oc4ccccc4)cc3)c3c(N)ncnc32)C1 — inhibition (enzyme activity; inhibitor; 1 µM): 5%
C[C@H]1CC[C@H](n2c3cnccc3c3cnc(Nc4ccc5c(n4)CCN(C(=O)CO)C5)nc32)CC1 — remaining binding (binding; competition with immobilised ligand; 1 µM): 18%
COc1ccc2oc(-c3ccc4nc(N)oc4c3)c/c(=N\c3ccccc3NC(=O)CCN)c2c1 — remaining binding (binding; 1 µM): 98%
N#Cc1ccc(NC(=O)Nc2ccccc2)cc1 — remaining binding (cell-free assay; competition with immobilised ligand; 25 µM): 61%
